# Published values collected from several papers.
# Lines come from different studies, so protocols differ.
# Target: Serine/threonine-protein kinase Nek2 (NEK2, Homo sapiens, UniProt P51955)
# Residues used in one study (P51955 1-445): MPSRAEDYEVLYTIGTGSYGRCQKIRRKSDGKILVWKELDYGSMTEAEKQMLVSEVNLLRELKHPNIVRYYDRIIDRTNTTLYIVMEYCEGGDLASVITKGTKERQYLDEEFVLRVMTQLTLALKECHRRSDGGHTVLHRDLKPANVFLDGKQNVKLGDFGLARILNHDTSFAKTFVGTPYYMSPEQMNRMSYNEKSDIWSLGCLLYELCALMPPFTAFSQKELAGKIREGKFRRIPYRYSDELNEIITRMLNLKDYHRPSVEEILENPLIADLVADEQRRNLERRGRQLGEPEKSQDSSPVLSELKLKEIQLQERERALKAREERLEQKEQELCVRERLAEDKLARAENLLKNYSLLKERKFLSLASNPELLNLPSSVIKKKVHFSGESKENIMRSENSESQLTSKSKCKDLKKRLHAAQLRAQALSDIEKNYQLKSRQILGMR
SMILES,effect on,technique,concentration,remaining binding [%]
O=C(NCCCC1CCCCC1)c1ccc(CNC(=O)c2cnn(-c3ccccc3)c2C(F)(F)F)cc1,cell-free assay,competition with immobilised ligand,0.1 µM,100
CCN1CCN(Cc2ccc(C(=O)Nc3ccc(C)c(Oc4ccc5c(c4)CC(=O)N5)c3)cc2C(F)(F)F)CC1,binding,competition with immobilised ligand,1 µM,100
O=C(c1ccc(Nc2ncc(Cl)c(-c3cc4ccccc4s3)n2)cc1)N1CCC(N2CCCC2)CC1,binding,competition with immobilised ligand,1 µM,83
C[C@@H]1CCN(c2nccc(-c3cnn4ncccc34)n2)C1,binding,,1 µM,87
CNC(=O)[C@@H]1CC[C@@H](n2c(-c3ccc4cnccc4c3)nc3ccc(C(=O)NCc4cccc(C(N)=O)c4)cc32)C1,binding,competition with immobilised ligand,1 µM,97
CN(c1nccc(-c2cnn3ncccc23)n1)C1CC1,binding,,1 µM,100
COCCOc1nc(-c2ccc(Cl)nc2)nc2c1CN(C(=O)c1ncn3ccccc13)CC2,cell-free assay,competition with immobilised ligand,0.1 µM,100
O=C(NCC1CCOCC1)c1n[nH]cc1NC(=O)c1c(F)cccc1F,binding,competition with immobilised ligand,1 µM,87
O=C(Nc1cccnn1)N1CC(C/C=C/c2cncc(Oc3ccc(C(F)(F)F)cn3)n2)C1,cell-free assay,competition with immobilised ligand,1 µM,100
COc1cnc(Nc2cccc(S(N)(=O)=O)c2)nc1N1CCN(c2ccccc2)C(=O)C1,binding,competition with immobilised ligand,1 µM,98
CC1CCCN1c1nccc(-c2cnn3ncccc23)n1 (centres unmarked),binding,,1 µM,100
CC1=C(C#N)C(c2ccc3c(c2)c(NC(=O)c2ccccc2C)nn3C)C(C#N)=C(C)N1,cell-free assay,competition with immobilised ligand,1 µM,100
O=C(NCCCN1CCOCC1)c1ccc(Nc2nccc(-c3cc4ccccc4s3)n2)cc1,binding,competition with immobilised ligand,1 µM,94
C=CC(=O)N1CCC(C(=O)NCC(=O)N2CCN(c3nc(-c4cnc(N)nc4C(F)F)nc(N4CCOCC4)n3)CC2)CC1,binding,competition with immobilised ligand,1 µM,95
N[C@@H]1CCN(c2nccc(-c3cnn4ncccc34)n2)C1,binding,,1 µM,100
c1cncc(-c2cccc(Nc3nccc(NC4CCCCC4)n3)c2)c1,binding,competition with immobilised ligand,10 µM,97
c1cnn2ncc(-c3ccnc(N4CCC45COC5)n3)c2c1,binding,,1 µM,95
O=C(N[C@H]1CCCCC/C=C\C2C[C@@]2(C(=O)O)NC(=O)[C@@H]2C[C@@H](Oc3ccncc3)CN2C1=O)OC1CCCC1 (some centres unmarked),binding,competition with immobilised ligand,1 µM,94
CN(CCCC(F)(F)F)c1nccc(-c2cnn3ncccc23)n1,binding,,1 µM,100
CC(=O)N1CCC(c2ccc(C(=O)NC(=N)N)cc2C(F)(F)F)CC1,cell-free assay,competition with immobilised ligand,1 µM,100
